The source of these data is ChEMBL document CHEMBL3414544, “PAINS in the assay: chemical mechanisms of assay interference and promiscuous enzymatic inhibition observed during a sulfhydryl-scavenging HTS” (J Med Chem, 2015).

What is called IC50 is the concentration that gives 50% inhibition.

Data set [1] deals with T1, Histone acetyltransferase RTT109 (Saccharomyces cerevisiae (strain ATCC 204508 / S288c) (Baker's yeast), UniProt Q07794).
T1 sequence (Q07794 whole entry): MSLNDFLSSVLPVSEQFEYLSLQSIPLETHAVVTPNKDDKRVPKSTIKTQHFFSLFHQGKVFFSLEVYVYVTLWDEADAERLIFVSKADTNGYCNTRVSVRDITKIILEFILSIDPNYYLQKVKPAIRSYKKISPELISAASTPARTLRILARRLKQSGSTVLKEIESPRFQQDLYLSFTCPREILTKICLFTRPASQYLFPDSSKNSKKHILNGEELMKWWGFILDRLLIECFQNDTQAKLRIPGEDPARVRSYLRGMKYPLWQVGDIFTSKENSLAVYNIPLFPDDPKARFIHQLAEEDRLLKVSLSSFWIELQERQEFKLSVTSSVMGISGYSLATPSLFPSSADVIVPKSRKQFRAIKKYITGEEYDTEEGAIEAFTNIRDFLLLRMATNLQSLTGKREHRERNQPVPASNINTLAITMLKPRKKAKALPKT
Briefly: Inhibition of Vps75-stimulated recombinant Saccharomyces cerevisiae histone acetyltransferase Rtt109 using Asf1-dH3-H4 as substrate assessed as coenzyme A production after 45 mins by CPM based HTS assay. Particulars: read-out: IC50. The method, boiled down:
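Recombinant Rtt109–Vps75 at 50 nM, with Asf1–dH3–H4 as substrate and acetyl-CoA as acetyl donor. Buffer contained freshly prepared 0.01% Triton X-100. The CoA product was detected by fluorescence of its CPM adduct. Plates had Z′ ≥0.5. IC50 came from a four-parameter variable-slope fit.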

For data set [2], the target named is T2, Histone acetyltransferase RTT109 (Saccharomyces cerevisiae (strain ATCC 204508 / S288c) (Baker's yeast)) (UniProt Q07794).
T2 sequence (whole entry): T1 sequence (Q07794 whole entry)
Kind of data set: Inhibition of Vps75-stimulated recombinant Saccharomyces cerevisiae histone acetyltransferase Rtt109 assessed as H3K56 acetylated product at […] after 45 mins by Slot bolt inhibiton assay.

Data set [3] has as its target T2, Histone acetyltransferase RTT109 (Saccharomyces cerevisiae (strain ATCC 204508 / S288c) (Baker's yeast)). Briefly: Inhibition of Vps75-stimulated recombinant Saccharomyces cerevisiae histone acetyltransferase Rtt109 assessed as H3K27 acetylated product at […] after 45 mins by Slot bolt inhibiton assay.
Data set [4] in a line: Fluorescence quenching assessed as fluorescence signal reduction at 10 uM after 10 mins. Type of data set: physicochemical. The method, boiled down:
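CPM (20 μM final) and CoA (5 μM final) reacted to completion in assay buffer (stable plateau, usually ~5 min); adduct solution added to wells preplated with compound; shaken 5 min, equilibrated 5 min at room temperature; fluorescence intensity read as percent signal reduction versus DMSO controls. Flagged as quencher at >20% signal reduction at 10 μM final compound.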

The nature of data set [5]: Fluorescence quenching in HTS buffer assessed as fluorescence signal reduction at 10 uM after 10 mins. The data set is classed as physicochemical.
Data set [6] can be described thus: Fluorescence quenching in HTS buffer with […] CoA assessed as fluorescence signal reduction at 10 uM after 10 mins. The data set is classed as physicochemical.
Data set [7] in a line: Fluorescence quenching in HTS buffer with 20 uM 7-diethylamino-3-(4'-maleimidyl-phenyl)-4-methylcoumarin assessed as fluorescence signal reduction at 10 uM after 10 mins. The data set is classed as physicochemical.

Active and inactive are the calls of the source.

On to `O=S(=O)(Nc1cc(Sc2nc[nH]n2)c(O)c2ccccc12)c1ccccc1`, for which the IC50 in data set [1] worked out at 1400 nM. The result in data set [2] and in data set [3] was Active. Also, the Activity result in data set [4], in data set [5], in data set [6] and in data set [7] was “Not Active” in each case.

As for `O=S(=O)(Nc1cc(Sc2nc[nH]n2)c(O)c2ccccc12)c1ccc(Cl)cc1`, in data set [1], the IC50 stood at 1400 nM. Besides, the outcome in data set [2] was inactive. The result in data set [3] was Active. Also, the Activity entry in data set [4], in data set [5], in data set [6] and in data set [7] was “Not Active” throughout.

Regarding `O=C1CC(Sc2nc[nH]n2)C(=O)N1c1ccccc1` (configuration not stated), the IC50 in data set [1] was 15000 nM. Moreover, the outcome in data set [2] and in data set [3] was Active. Further, the Activity result in data set [4], in data set [5], in data set [6] and in data set [7] was “Not Active” in each case.

Turning to `CN(CCO)c1cc(Sc2nnc(-c3ccccc3)o2)c2nonc2c1[N+](=O)[O-]`, the IC50 in data set [1] turned out to be 5300 nM. The outcome in data set [2] and in data set [3] was Active. The Activity entry in data set [4], in data set [5], in data set [6] and in data set [7] was “Not Active” each time.

For the compound `COc1ccc(-c2nnc(Sc3ccc([N+](=O)[O-])c4nonc34)o2)cc1`, in data set [1], the IC50 was found to be 960 nM. Moreover, the result in data set [2] and in data set [3] was Active. Moreover, the Activity result in data set [4], in data set [5], in data set [6] and in data set [7] was “Not Active” each time.

On to `COc1ccc(-c2nnc(Sc3ccc([N+](=O)[O-])c4nonc34)[nH]2)cc1`, for which the IC50 in data set [1] turned out to be 2300 nM. Besides, the result in data set [2] and in data set [3] was Active. Besides, the Activity entry in data set [4], in data set [5], in data set [6] and in data set [7] was “Not Active” each time.

As to `COc1ccc(N2C(=O)CC(Sc3n[nH]c(-c4ccccc4)n3)C2=O)cc1` (configuration not stated), the IC50 in data set [1] turned out to be 21000 nM. The outcome in data set [2] and in data set [3] was Active. Also, the Activity result in data set [4], in data set [5], in data set [6] and in data set [7] was “Not Active” each time.

Take `O=[N+]([O-])c1cccc(S(=O)(=O)Nc2cc(SCc3ccccc3)c(O)c3ccccc23)c1`: the IC50 in data set [1] was determined as 2000 nM. The outcome in data set [2] and in data set [3] was Active. Further, the Activity entry in data set [4], in data set [5], in data set [6] and in data set [7] was “Not Active” each time.

In the case of `Cn1c(CN2CCOCC2)nnc1Sc1ccc([N+](=O)[O-])c2nonc12`, the IC50 in data set [1] came to 1800 nM. Besides, the result in data set [2] and in data set [3] was Active. Besides, the Activity result in data set [4], in data set [5], in data set [6] and in data set [7] was “Not Active” each time.

As for `O=S(=O)(Nc1cc(Sc2cccc3cccnc23)c(O)c2ccccc12)c1ccccc1`, in data set [1], the IC50 was found to be 2400 nM. For the same compound, the result in data set [2] and in data set [3] was Active. For the same compound, the Activity result in data set [4], in data set [5], in data set [6] and in data set [7] was “Not Active” in each case.

On to `O=C1C=CC(=O)N1c1cccc(F)c1`, for which, in data set [1], the IC50 stood at 6100 nM. The outcome in data set [2] and in data set [3] was Active. The Activity result in data set [4], in data set [5], in data set [6] and in data set [7] was “Not Active” throughout.

Turning to `O=[N+]([O-])c1c(Sc2ncnc3[nH]cnc23)cc(Cl)c2nsnc12`, the IC50 in data set [1] was 2200 nM. For the same compound, the outcome in data set [2] and in data set [3] was Active. The Activity result in data set [4], in data set [5], in data set [6] and in data set [7] was “Not Active” throughout.

Regarding `O=C1C=CC(=O)N1c1ccc(Br)cc1`, the IC50 in data set [1] worked out at 3000 nM. Moreover, the outcome in data set [2] and in data set [3] was Active. Further, the Activity entry in data set [4], in data set [5], in data set [6] and in data set [7] was “Not Active” each time.

For the compound `O=S(=O)(Nc1cc(SCc2ccco2)c(O)c2ccccc12)c1ccccc1`, the IC50 in data set [1] came out at 2100 nM. Moreover, the result in data set [2] and in data set [3] was Active. In addition, the Activity entry in data set [4], in data set [5], in data set [6] and in data set [7] was “Not Active” each time.

Consider `O=[N+]([O-])c1cccc(S(=O)(=O)Nc2cc(Br)c(O)c3ccccc23)c1`, for which the IC50 in data set [1] was 5400 nM. The result in data set [2] and in data set [3] was Active. In addition, the Activity result in data set [4], in data set [5], in data set [6] and in data set [7] was “Not Active” each time.

As to `O=C(O)CSc1cc(Cl)c2nonc2c1[N+](=O)[O-]`, in data set [1], the IC50 came to 17000 nM. Besides, the outcome in data set [2] and in data set [3] was Active. The Activity result in data set [4], in data set [5], in data set [6] and in data set [7] was “Not Active” in each case.

Consider `O=[N+]([O-])c1c(SCc2ccccc2)cc(Cl)c2nonc12`, for which the IC50 in data set [1] was 1700 nM. The result in data set [2] and in data set [3] was Active. Also, the Activity entry in data set [4], in data set [5], in data set [6] and in data set [7] was “Not Active” in each case.

Take `Nc1ncnc2[nH]c(Sc3c([N+](=O)[O-])cc(Br)c4nsnc34)nc12`: in data set [1], the IC50 worked out at 3200 nM. For the same compound, the outcome in data set [2] and in data set [3] was Active. The Activity entry in data set [4], in data set [5], in data set [6] and in data set [7] was “Not Active” each time.

Turning to `O=[N+]([O-])c1ccc(Sc2nnc[nH]2)c2nsnc12`, the IC50 in data set [1] stood at 1700 nM. The outcome in data set [2] and in data set [3] was Active. Further, the Activity entry in data set [4], in data set [5], in data set [6] and in data set [7] was “Not Active” each time.

Take `COc1ccc(N2C(=O)C=CC2=O)cc1`: the IC50 in data set [1] amounted to 9200 nM. Further, the result in data set [2] and in data set [3] was Active. In addition, the Activity entry in data set [4], in data set [5], in data set [6] and in data set [7] was “Not Active” in each case.

For `Cc1ccc(N2C(=O)CC(Sc3nnc(-c4ccccc4O)o3)C2=O)cc1` (configuration not stated), the IC50 in data set [1] was determined as 50000 nM. Further, the outcome in data set [2] and in data set [3] was Active. Also, the Activity entry in data set [4], in data set [5], in data set [6] and in data set [7] was “Not Active” each time.
